Measured values taken from ChEMBL document CHEMBL1129612, “New low-density lipoprotein receptor upregulators acting via a novel mechanism” (J Med Chem, 1996).

Tested on: HepG2
Experiment: Compound was tested in vitro for up-regulation of low density lipoprotein (LDL) receptor in human hepatocytes (HepG2 cells) at a concentration 3 uM
Format: functional
In short: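 HepG2 cells (passage ≤10, DMEM with FCS, 5% CO2, 37 °C) plated at 10 000 cells/well and grown 3 days to 80% confluence. Compound at 3 µM added in DMEM with 1% BSA for 24 h. Cell-surface LDL receptors measured by fluorescence immunoassay: MAC-C7 antibody, then alkaline phosphatase-conjugated anti-mouse IgG, substrate ATTAPHOS. Cell number read by propidium iodide. Five replicates, mean % increase.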

Row | Structure (SMILES) | Activity
1 | Cc1ccc(NC(=O)CCC2CCCCC2)cc1/C=C(\C#N)c1ccc2c(c1)OCO2 | 108%
2 | COC(=O)c1ccc(C(=O)Nc2cc(NC(=O)CCC3CCCCC3)ccc2C)cc1 | 3%
3 | Cc1ccc(NC(=O)CCC2CCCCC2)cc1-c1nc2ccccc2[nH]1 | 45%
4 | Cc1ccc(NC(=O)CCC2CCCCC2)cc1-c1nc2cc(O)ccc2[nH]1 | 134%
5 | Cc1ccc(NC(=O)CCC2CCCCC2)cc1NC(=O)C1CCCCC1 | 0%
6 | Cc1ccc(NC(=O)CCC2CCCCC2)cc1/C=C(\C#N)c1cccnc1 | 126%
7 | CC(=O)Oc1ccc(C(=O)Nc2cccc(NC(=O)CCC3CCCCC3)c2)cc1 | 6%
8 | CC[C@H](C)C(=O)O[C@H]1C[C@@H](C)C=C2C=C[C@H](C)[C@H](CC[C@@H]3C[C@@H](O)CC(=O)O3)[C@H]21 [LOVASTATIN] | 70%
9 | Cc1ccc(NC(=O)CCC2CCCCC2)cc1NC(=O)c1ccc2c(c1)OCO2 | 111%
10 | Cc1ccc(NC(=O)CCC2CCCCC2)cc1NC(=O)c1ccccc1 | 50%
11 | Cc1ccc(NC(=O)CCC2CCCCC2)cc1NCc1ccc(O)cc1 | -11%
12 | Cc1ccc(NC(=O)CCc2ccccc2)cc1NC(=O)c1ccc(O)cc1 | -20%
13 | Cc1ccc(NC(=O)CC2CCCCC2)cc1NC(=O)c1ccc(O)cc1 | 3%
14 | O=C(CCC1CCCCC1)Nc1ccc(Br)c(NC(=O)c2ccc(O)cc2)c1 | 6%
15 | Cc1ccc(NC(=O)CCC2CCCCC2)cc1NC(=O)c1ccc([N+](=O)[O-])cc1 | 11%
16 | COc1ccc(NC(=O)CCC2CCCCC2)cc1NC(=O)c1ccc(OC(C)=O)cc1 | -13%
17 | Cc1ccc2[nH]c(-c3cc(NC(=O)CCC4CCCCC4)ccc3C)nc2c1 | 91%
18 | Cc1ccc(NC(=O)CCC2CCCCC2)cc1NC(=O)c1cccnc1 | 83%
19 | Cc1ccc(NC(=O)CCC2CCCCC2)cc1NC(=O)c1ccccc1O | 0%
20 | CCCCCCCCC(=O)Nc1ccc(C)c(NC(=O)c2ccc(O)cc2)c1 | -10%
21 | Cc1ccc(C(=O)NCCC2CCCCC2)cc1NC(=O)c1ccc(O)cc1 | 75%

Row | Structure (SMILES) | Activity
22 | Cc1ccc(C(=O)CCCC2CCCCC2)cc1NC(=O)c1ccc(O)cc1 | 10%
23 | Cc1ccc(NC(=O)CCC2CCCC2)cc1NC(=O)c1ccc(O)cc1 | 25%
24 | CC(=O)Oc1ccc(C(=O)Nc2cc(NC(=O)COC3CCCCC3)ccc2C)cc1 | 17%
25 | Cc1ccc(NC(=O)CCC2CCCCC2)cc1NC(=O)c1ccc(N)cc1 | 58%
26 | Cc1ccc(NC(=O)CCC2CCCCC2)cc1NC(=O)c1cc[n+]([O-])cc1 | 7%
27 | Cc1ccc(NC(=O)OCC2CCCCC2)cc1NC(=O)c1ccc(O)cc1 | 16%
28 | Cc1ccc(NC(=O)CCC2CCCCC2)cc1/C=C(\C#N)c1ccc(O)cc1 | 21%
29 | O=C(CCC1CCCCC1)Nc1ccc(F)c(NC(=O)c2ccc(O)cc2)c1 | 12%
30 | Cc1ccc(NC(=O)CCC2CCCCC2)cc1NC(=O)c1ccc(CO)cc1 | 44%
31 | O=C(CCC1CCCCC1)Nc1ccc(Cl)c(NC(=O)c2ccc(O)cc2)c1 | 8%
32 | Cc1ccc(NC(=O)CCC2CCCCC2)cc1NC(=O)c1ccncc1 | -5%
33 | CC(=O)Oc1ccc(C(=O)Nc2cc(NC(=O)CCC3CCCCC3)ccc2C)cc1 | 82%
34 | Cc1ccc(NC(=O)CCC2CCCCC2)cc1NC(=O)c1ccc(O)cc1 | 80%
35 | Cc1ccc(NC(=O)CCC2CCCCC2)cc1C(=O)Nc1ccc(O)cc1 | 60%
36 | Cc1ccc(NC(=O)CCN2CCCCC2)cc1NC(=O)c1ccc(O)cc1 | -2%
37 | Cc1ccc(C(=O)CCCC2CCCCC2)cc1NC(=O)c1cccnc1 | 111%
38 | Cc1ccc(NC(=O)NCC2CCCCC2)cc1NC(=O)c1ccc(O)cc1 | 10%
39 | Cc1ccc(NC(=O)CCCC2CCCCC2)cc1NC(=O)c1ccc(O)cc1 | 32%
40 | O=C(CCC1CCCCC1)Nc1ccc(O)c(NC(=O)c2ccc(O)cc2)c1 | -3%
41 | Cc1ccc(NC(=O)CCC2CCCCC2)cc1NC(=O)c1cccc(O)c1 | 59%
